Only some compounds are listed: those with a hit (about 5.7% of all), similar ones and a draw of the others.
Mdm2 MdmX PPI = inhibitors of human Mdm2-MdmX association, primary screen, cell-based, luminescence, split luciferase, SaOS-2, uHTS; AID 485346, 2010; SaOS-2 split-luciferase Mdm2/MdmX complementation; Protein Mdm4 (Homo sapiens) + E3 ubiquitin-protein ligase Mdm2 (Homo sapiens), …; inhibition, % at 8 µM; 330,000 tested, 3% active;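 active = inhibition of at least 50% at 8 µM in the primary screen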
Target sequence (O15151 whole entry, looked up): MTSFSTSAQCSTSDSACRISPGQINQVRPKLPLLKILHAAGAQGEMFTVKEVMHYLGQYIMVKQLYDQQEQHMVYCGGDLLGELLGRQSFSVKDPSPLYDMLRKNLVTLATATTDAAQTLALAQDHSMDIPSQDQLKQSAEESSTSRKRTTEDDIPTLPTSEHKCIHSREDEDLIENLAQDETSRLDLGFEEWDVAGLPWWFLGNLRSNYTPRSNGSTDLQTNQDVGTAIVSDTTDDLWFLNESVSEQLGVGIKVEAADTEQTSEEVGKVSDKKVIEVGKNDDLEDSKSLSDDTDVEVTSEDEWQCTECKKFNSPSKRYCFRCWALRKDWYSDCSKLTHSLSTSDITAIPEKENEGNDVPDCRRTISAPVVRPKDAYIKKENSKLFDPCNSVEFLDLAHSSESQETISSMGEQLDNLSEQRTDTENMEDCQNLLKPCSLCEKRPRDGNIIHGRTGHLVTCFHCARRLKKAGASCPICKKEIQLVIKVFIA
Target sequence (Q00987 whole entry, looked up): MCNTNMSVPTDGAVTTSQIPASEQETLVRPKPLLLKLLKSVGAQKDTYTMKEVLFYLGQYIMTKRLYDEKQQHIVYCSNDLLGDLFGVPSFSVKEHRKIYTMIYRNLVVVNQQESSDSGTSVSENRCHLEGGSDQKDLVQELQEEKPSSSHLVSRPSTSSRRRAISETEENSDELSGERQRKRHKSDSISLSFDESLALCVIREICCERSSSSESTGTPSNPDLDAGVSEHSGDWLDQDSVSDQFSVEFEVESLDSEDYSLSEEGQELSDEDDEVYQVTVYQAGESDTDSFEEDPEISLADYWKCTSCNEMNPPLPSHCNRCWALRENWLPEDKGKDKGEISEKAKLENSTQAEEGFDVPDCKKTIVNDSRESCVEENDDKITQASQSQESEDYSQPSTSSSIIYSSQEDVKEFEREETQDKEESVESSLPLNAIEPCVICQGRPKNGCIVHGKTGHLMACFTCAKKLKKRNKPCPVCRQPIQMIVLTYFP
CSC inhib = cancer stem cell viability inhibitors, primary screen, luminescence. cancer stem cell-like cells viability. inhibition, % at 7.5 µM. 300,000 tested, 1.1% active; in the data active = inhibition above about 75%; inconclusive = no clear call, values can overlap the other calls; tested in HMLE shEcad cells
Beta apoptosis = inhibitors of cytokine-induced beta cell apoptosis, primary screen, luminescence; INS-1E cytokine-induced death, ATP luminescence, 48 h; percent of positive-control rescue, neutral wells zero; protection from apoptosis, % (no concentration beside the values); 300,000 tested, 0.8% active; AID 435005, 2010;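 active = Every replicate reaches about 75%, or at least half do and their mean reaches it too, limit read from the data; inconclusive = At least half of replicates reach the limit but their mean does not; inactive = Under half of replicates reach the limit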;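 also: 0% = cytokine-treated negative control wells and 100% = positive control rescue; higher means more ATP so stronger rescue from cytokine killing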
SKKanGAS inh = S. pyogenes SKKanGAS growth inhibitors in kanamycin, primary screen, streptokinase expression inhibitor project, SKKanGAS strain, BacTiter-Glo luminescence; 6 h; inhibition, % at 7.5 µM; 300,000 tested, 1.3% active;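 active = mean replicate score, as percent of positive control median, at least 50; inconclusive = mean below 50 but one replicate at or above 50; inactive = mean and every replicate below 50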;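 also: strain carries kanamycin resistance gene driven by streptokinase promoter and grows in 40 µg/ml kanamycin; loss of luminescence reflects streptokinase promoter inhibition or plain growth inhibition; 0% = median of DMSO wells and 100% = positive control at its reference dose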
T cruzi repl = inhibitors of intracellular T. cruzi growth, primary screen, luminescence, NIH3T3 host cells. T. cruzi beta-gal in NIH3T3, 90 h. inhibition, % (no concentration beside the values). 300,000 tested, 1.4% active. AID 1885, 2009;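 active = mean inhibition across valid replicates above about 55%, limit read from the data; inconclusive = mean below that limit but half or more replicates reach it; inactive = mean below it, under half of replicates reach it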;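 also: signal also drops with host cell toxicity which is not excluded here; 0% = plate median of DMSO wells and 100% = zero luminescence signal; higher percent means less beta-gal luminescence so fewer parasites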
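System: mouse NIH/3T3 fibroblasts infected with β-gal-expressing T. cruzi Tulahuen C4 / Input: NIH/3T3 cells, 5,000 per well / Buffer or medium: Low-serum DMEM with 2% FBS / Probe or stimulus: 5000 reporter trypomastigotes per well / Schedule: ≥90 h infection period, 3 h prior cell attachment / Measured by: GalScreen luminescence, 60 min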
Calb FLC = C. albicans growth inhibition with fluconazole, primary screen, CaCi-2 strain, Alamar Blue fluorescence | 300,000 tested, 0.57% active | growth inhibition, % (no concentration beside the values) | C. albicans CaCi-2 (fluconazole-resistant clinical isolate) + fluconazole, 48 h;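 active = growth inhibition above about 58% in most replicates, limit read from the data, passing the limit was not always enough; inconclusive = exactly half the replicates above a set limit; inactive = most replicates below a set limit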;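 also: all wells also contain fluconazole at 8 µg/ml as a sub-toxic cotreatment; 0% = median of DMSO wells and 100% = median of geldanamycin control wells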
Numbers without * were called inactive; ? = inconclusive; . = no result given.

SMILES	Mdm2 MdmX PPI	CSC inhib	Beta apoptosis	SKKanGAS inh	T cruzi repl	Calb FLC
COCC(=O)NC(c1ccccc1)c1ccccc1	35	-1	.	2	4	3
O=C(NCCCCNC(=O)c1cccnc1Cl)c1cccnc1Cl	-5	-5	0	-2	-4	7
COc1cccc(NC(=O)c2sc3nc(N4CCOCC4)c4c(c3c2N)CCCC4)c1	-29	-10	.	18	41	-3
CC1Cc2cc(/C=C3/SC(=S)NC3=O)ccc2O1 (stereo not given)	-44	57	8	12	-3	0
CCOc1ccc2nc(NC(=S)N(C)C)sc2c1	-128	.	37	18	41	104*
O=Nc1c(O)n(Cc2cccc(Cl)c2)c2ccccc12	43	2	-8	2	13	84*
N#Cc1c(-c2ccccc2)cc(C2CC2)nc1SCC(=O)O	-3	.	-5	1	5	10
COc1ccc(-c2csc(Nc3ccc(S(=O)(=O)Nc4cc(C)on4)cc3)n2)cc1C	9	17	.	68*	-1	-18
Cc1ccc(CCNS(=O)(=O)c2ccc3c(c2)NC(=O)C(C)C(=O)N3)cc1 (stereo not given)	13	.	-2	-9	-3	-9
COc1ccc(-c2nn(-c3ccccc3)cc2/C=N/NC(=O)c2ccc3c(c2)OCO3)cc1	20	9	17	17	14	-2
CC(=O)/C=C/c1ccccc1O	-3	-8	2	-12	-36	19
COc1ccc(/C=C2/Sc3ccc(C(=O)N4CCOCC4)cc3NC2=O)cc1OC	21	-7	-9	2	-14	1
Cc1cccc(C(=O)N/N=C/c2ccc(OC3CSC3)cc2)c1	-23	76*	4	-2	4	40
Cc1ccc(NC(=O)c2c(C(F)(F)F)nn(C)c2SCc2cccc(C(F)(F)F)c2)cc1C	-4	36	88*	11	59*	-21
Cc1cc(Cl)c(S(=O)(=O)N2CCN(c3ccc(F)cc3)CC2)cc1OCC(N)=O	32	11	.	6	5	12
COc1cc(/C=C/c2ccc3c(Br)cc(Br)c(O)c3n2)ccc1O	.	115*	63	97*	50	-1
CCC(C(=O)OCC(=O)Nc1ccc(SC(F)F)cc1)c1ccccc1 (stereo not given)	.	.	.	-3	58*	2
CCCC(O)(c1ccc(Cl)cc1)C(CN1CCOCC1)c1ccc(Cl)cc1 (stereo not given)	14	94*	7	30	-9	8
COc1ccc(CN2CCN(Cc3nc4ccccc4s3)CC2CCO)c(C)c1C (stereo not given)	26	38	7	1	61*	-5
CC(=O)Oc1c(Cl)cc(N(C(C)=O)S(=O)(=O)c2ccccc2)c2ccccc12	23	12	95*	0	-11	-2
CC(C)(O)c1ccccc1CC[C@@H](SCC1(CC(=O)O)CC1)c1cccc(/C=C/c2ccc3ccc(Cl)cc3n2)c1	19	97*	-3	105*	-2	.
Nc1ccc2c(c1)C(=O)c1ccccc1C2=O	-52	8	0	-8	-9	9
COc1ccc(N2CCN(C(=S)NC(=O)c3cccs3)CC2)c([N+](=O)[O-])c1	-1	27	10	52*	10	-3
COC(=O)C1CCCCN1C(=O)c1cc(COc2cccc3cnccc23)on1 (stereo not given)	50	3	101*	-10	1	-9
COc1ccc(S(=O)(=O)N2CCOCC2)cc1C(=O)N1CCCCC1	14	-16	-4	0	-2	-2
SMILES	Mdm2 MdmX PPI	CSC inhib	Beta apoptosis	SKKanGAS inh	T cruzi repl	Calb FLC
O=C1CN(/N=C/c2ccc([N+](=O)[O-])o2)C(=O)N1	0	-9	-10	84*	?	-4
Cc1ccc(S(=O)(=O)Nc2ccc(C(=O)N3CCN(c4ccccc4O)CC3)cc2)cc1[N+](=O)[O-]	-30	.	7	26	15	40
CNc1nc(C)nc(-n2nc(C)cc2C)n1	-13	11	-3	1	-27	-10
O=C(Nc1ccccc1)N1CCN(Cc2ccc(Cl)cc2)CC1	1	-19	-6	-21	-11	-11
CCCCCCn1nc(C(=O)N(CCCC)c2c(N)n(CCC)c(=O)[nH]c2=O)c2ccccc2c1=O	7	8	-6	.	.	.
C#C[C@]1(O)CC[C@H]2[C@@H]3CCc4cc(OC5CCCC5)ccc4[C@H]3CC[C@@]21C	38	98*	4	103*	55*	.
COc1ccc(C(=O)NNC(=S)NC(=O)c2ccc(Br)o2)cc1OC	20	10	7	66*	20	-1
CCCCNC(=S)N=Nc1c(O)n(Cc2ccccc2)c2ccccc12	38	80*	8	22	9	-12
Cc1cc(=O)[nH]c(SCC(=O)/C=C2\N(C)c3ccccc3C2(C)C)n1	-7	-8	117*	-8	15	-1
COc1ccc(/C=C/c2nc3ccccc3n2Cc2ccccc2OC)cc1	-40	43	22	25	56*	4
CCCCNC(=O)c1cn(CC(C)C)c(=O)c2c1c1ccccc1n2C	15	-2	5	54*	4	-3
COc1ccc(NS(=O)(=O)c2cc(C(=O)O)ccc2C)cc1	25	-7	-10	-3	-8	-10
CCCc1ccc(-c2ccc(/C=C/C(=O)O)cc2)nc1	.	-16	0	-2	-11	15
CCC(=O)c1ccc(OCC(O)CN2CCN(S(=O)(=O)c3ccc(NC(C)=O)cc3)CC2)cc1 (stereo not given)	-9	-12	0	-3	-10	5
C=CCC1(CC=C)CCCN1C(=O)c1cc(COc2ccc(C)nc2)on1	-42	3	105*	-1	?	-8
O=C(CS(=O)(=O)c1ccccc1Cl)N1CCOCC1	-12	6	-6	-1	1	-1
COc1ccc(-c2nnc(NC(=O)c3ccc(F)cc3)o2)cc1	35	27	7	91*	46	92*
NC(N)=N/N=C/c1cccc([N+](=O)[O-])c1O	12	-16	-7	4	34	?
O=C(NCCc1ccccn1)c1ccc(OC2CCN(Cc3ccccn3)CC2)cc1	10	-2	-2	?	-3	-2
N#Cc1c(-c2ccccc2)cc(-c2ccccc2)nc1SCCC(=O)O	41	75*	-2	33	31	54
COc1ccc(C(=O)NN/C(C)=C/C(=O)C(F)(F)C(F)(F)C(F)(F)F)cc1	44	123*	79*	11	2	94*
